Results from different studies.
Protocols differ between the studies behind these lines.
Sample: plasma

C[C@H](O)C(=O)C1=Nc2c(nc(N)[nH]c2=O)NC1  Cmax (human; oral; 20 mg/kg; single dose, healthy volunteers): 1.51 ng/mL
Cn1cc(Nc2nc(N)nc(-c3cccc(-n4ccc5cc(C6CC6)cc(F)c5c4=O)c3CO)n2)cn1  Cmax (human; oral; 5 mg; single dose, fasted, suspension): 28.6 ng/mL
Cc1ccc(C(=O)Nc2ccc(CN3CCN(C)CC3)c(C(F)(F)F)c2)cc1C#Cc1cnc2[nH]ncc2c1  Cmax (human; oral; 20 mg; single dose, fed, healthy volunteers): 5.02 ng/mL
CNC(=O)n1ccc2cc(Oc3ccnc(NC(=O)c4ccc(C5CCN(CCO)CC5)cc4)c3)c(OCCOC)cc21  Cmax (human; oral; 35 mg; single dose, fed, healthy volunteers): 6.81 ng/mL
CC(=O)N[C@H]1CC[C@H](NC(=O)CN2CCN(c3nncc(-c4ccc(C)cc4)n3)CC2)CC1  Cmax (female human; oral; 100 mg; single dose, fasted): 1550 ng/mL
CC(C)n1c(Nc2cccnc2)nc2cnc(Nc3ccc(N4CCN(C)CC4)cc3)nc21  Cmax (male human; oral; 100 mg; single dose): 45.7 ng/mL
COc1ccc([C@@H](O)c2cc(-c3ncnc4cc(N5CCOCC5)ccc34)c(F)cc2Cl)nn1  Cmax (human; oral; 200 mg; single dose, patients): 854 ng/mL
NS(=O)(=O)OC[C@@H]1C[C@@H](n2ccc3c(N[C@H]4CCc5ccccc54)ncnc32)C[C@@H]1O  Cmax (human; intravenous; 15 mg/m²; patients): 127 ng/mL
Cl.[2H]C([2H])([2H])CC(=O)c1cnc(NC(=O)C2CC2)cc1Nc1cccc(-c2ncn(C([2H])([2H])[2H])n2)c1OC  Cmax (human; oral; 20 mg; multiple doses, once daily, fasted): 132 ng/mL
CN1CC[C@@H](c2c(O)cc(O)c3c(=O)cc(-c4ccc(C(F)(F)F)cc4Cl)oc23)[C@@H]1CO  Cmax (human; oral; 150 mg; patients): 245 ng/mL
N[C@@H]1c2cccnc2[C@H](OC(=O)N2CCC(n3c(=O)[nH]c4ncccc43)CC2)CC[C@H]1c1cccc(F)c1F  Cmax (human; oral; 75 mg; single dose): 923 ng/mL
